This passage reports IC50, MIC and Activity results from ChEMBL document CHEMBL1154912, “Moluccensins H-J, 30-ketophragmalin limonoids from Xylocarpus moluccensis” (J Nat Prod, 2010).

Values after ≈ are worked out from the molar mass of the structure shown. Active and inactive are the calls of the source. The rule behind the calls is not given here.

Assay [1] can be described thus: Cytotoxicity against human KATO III cells after 3 days by MTT assay. The format is functional, cell-based, KATO III cell. The conditions noted are these: 72 h. The method in brief:
(§1)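 Cells grown in RPMI-1640 with 25 mM HEPES, 0.25% sodium bicarbonate, 5% FBS and 100 µg/mL kanamycin. Freshly trypsinized cells seeded at 5000 per well, compound added from DMSO-diluted stock, cultured three days. Attached cells stained with MTT, bound dye solubilized, absorbance read at 540 nm. IC50 (50% growth inhibition) averaged from at least six independent determinations.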
For orientation: Tetrazolium dyes change colour on reduction, which living cells bring about.

Assay [2] deals with HepG2. The assay is described as follows: Cytotoxicity against human HepG2 cells after 3 days by MTT assay. The format is functional, cell-based. The note with it: HepG2, 72 h. A digest of the protocol: as §1
In assay [3] the test system is Enterococcus faecalis. Nature of the assay: Antibacterial activity against Enterococcus faecalis ATCC 29212 by broth microdilution method. The format is functional. A digest of the protocol:
(§2)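 Broth microdilution per NCCLS protocol in Mueller Hinton broth; serial doubling dilutions from 0.5 to 256 µg/mL; final inoculum 5 × 10^5 cfu/mL. MIC taken as lowest concentration with no visible growth judged by turbidity.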
On the technique in general: In broth dilution the organism is exposed to a series of concentrations in liquid medium.

The nature of assay [4]: Cytotoxicity against human ChaGo cells after 3 days by MTT assay. The format is functional, cell-based. The note with it: 72 h. The method in brief:
as §1

Assay [5] concerns SW-620. Nature of the assay: Cytotoxicity against human SW620 cells after 3 days by MTT assay. It is filed as functional, cell-based. The conditions noted are these: SW-620, 72 h. The method in brief:
as §1

Assay [6] concerns Staphylococcus hominis. The assay is described as follows: Antibacterial activity against Staphylococcus hominis ATCC 27844 by broth microdilution method. The format is functional. A digest of the protocol:
as §2

The subject of assay [7] is BT-474. Nature of the assay: Cytotoxicity against human BT474 cells after 3 days by MTT assay. The format is functional, cell-based. The conditions noted are these: BT-474, 72 h. A digest of the protocol: as §1

With `COC(=O)C[C@H]1[C@]2(C)C[C@@]3(O)[C@]1(C)[C@H]1CC[C@]4(C)C(=C1C(=O)[C@@]3(OC)[C@H]2OC(C)=O)CC(=O)O[C@H]4c1ccoc1` [MOLUCCENSIN I], the 50% inhibitory concentration (IC50) in assay [1], in assay [2], in assay [4], in assay [5] and in assay [7] was over 10 µg/mL in each case. For the same molecule, the MIC in assay [3] stood at 223 µg/mL (≈ 401 µM); in assay [6] it was 256 µg/mL (≈ 460 µM).

For the molecule `COC(=O)C[C@H]1[C@]2(C)C[C@]3(O)[C@@](O)(C(=O)C4=C(CC[C@]5(C)C4=CC(=O)O[C@H]5c4ccoc4)[C@]13C)[C@H]2OC(C)=O` [MOLUCCENSIN H], the IC50 in assay [1], in assay [2], in assay [4], in assay [5] and in assay [7] was over 10 µg/mL each time. The outcome in assay [3] and in assay [6] was inactive.

For the molecule `COC(=O)C[C@H]1[C@]2(C)C[C@]3(O)[C@@H](C(=O)C4=C5CC(=O)O[C@@H](c6ccoc6)[C@]5(C)CC[C@@H]4[C@]13C)[C@H]2OC(C)=O` [MOLUCCENSIN J], the IC50 in assay [1], in assay [2], in assay [4], in assay [5] and in assay [7] was over 10 µg/mL each time. Moreover, the result in assay [3] and in assay [6] was inactive.

One may read the IC50 as the concentration needed to halve the response being measured. Low readings indicate inhibition by little substance, high ones a need for much substance. As usually defined, the MIC is the lowest concentration that inhibits growth of the organism.
